Legend:
HT-29 [1] = experiment: Growth inhibition of HT29 cells assessed as relative survival at 150 uM after 2 hrs relative to control; format: functional, Homo sapiens
Procedure, shortened: (§1)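 HT-29 colon carcinoma cells were exposed to drug for 2 h at 41°C, with DMSO as vehicle. Drug was then washed off and cells grown 14 days in fresh medium. Colonies of more than 50 cells were stained with crystal violet and counted. Survival was corrected for plating efficiency (vehicle, 2 h, 37°C) and for 2 h drug exposure at 37°C; vehicle at 41°C was set to 1.0. Student's t test.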

HT-29 [2] = experiment: Cell survival of human HT29 cells at 150 uM after 2 hrs; format: functional; settings: HT-29, 2 h, read-out: Survival
HT-29 [3] = experiment: Growth inhibition of HT29 cells assessed as relative survival at 50 uM after 2 hrs relative to control; format: functional, Homo sapiens; procedure, shortened: as §1
HT-29 [4] = experiment: Growth inhibition of HT29 cells at 50 uM after 2 hrs; format: functional; settings: Homo sapiens, HT-29, 2 h; procedure, shortened: as §1

Row | SMILES | Survival (HT-29 [1]) | viability at 150 µM (HT-29 [2]) [%] | Survival (HT-29 [3]) | inhibition at 50 µM (HT-29 [4]) [%]
1 | COc1ccc2c(c1)c(/C=C1/C(=O)C3CCN1CC3)cn2Cc1ccccc1 | 0.75 | > 70 | – | –
2 | Cc1ccc(Cn2cc(/C=C3/C(=O)C4CCN3CC4)c3ccccc32)cc1 | 1 | > 70 | – | –
3 | Cc1ccc(Cn2cc(/C=C3/C(O)C4CCN3CC4)c3cc(Br)ccc32)cc1 (configuration not stated) | 0.78 | > 70 | – | –
4 | O=C1/C(=C/c2cn(Cc3ccc(F)cc3)c3ccc(Br)cc23)N2CCC1CC2 | 0.81 | > 70 | – | –
5 | O=C1/C(=C/c2cn(Cc3ccc(Cl)cc3)c3ccc(Br)cc23)N2CCC1CC2 | 1 | > 70 | – | –
6 | OC1/C(=C/c2cn(Cc3ccccc3Br)c3ccc(Br)cc23)N2CCC1CC2 (configuration not stated) | 0.58 | > 70 | – | –
7 | Cc1ccc(Cn2cc(/C=C3/C(=O)C4CCN3CC4)c3cc(C)ccc32)cc1 | 1 | > 70 | – | –
8 | O=C1/C(=C/c2cn(Cc3ccccc3)c3ccc(Br)cc23)N2CCC1CC2 | 1 | > 70 | – | –
9 | Cc1ccc(Cn2cc(/C=C3/C(O)C4CCN3CC4)c3cc(C)ccc32)cc1 (configuration not stated) | – | < 70 | 0.59 | –
10 | Cc1ccc2c(c1)c(/C=C1/C(O)C3CCN1CC3)cn2Cc1ccccc1 (configuration not stated) | 1 | > 70 | – | –
11 | Cc1ccc(Cn2cc(/C=C3/C(O)C4CCN3CC4)c3ccccc32)cc1 (configuration not stated) | – | < 70 | 0.59 | –
12 | OC1/C(=C/c2cn(Cc3ccc(F)cc3)c3ccc(Br)cc23)N2CCC1CC2 (configuration not stated) | 0.52 | > 70 | – | –
13 | OC1/C(=C/c2cn(Cc3ccccc3)c3ccccc23)N2CCC1CC2 (racemic) | 0.06 | – | 1 | 93
14 | OC1/C(=C/c2cn(Cc3ccc(Cl)cc3)c3ccc(Br)cc23)N2CCC1CC2 (configuration not stated) | 0.9 | > 70 | – | –
15 | O=C1/C(=C/c2cn(Cc3ccc(F)cc3)c3ccccc23)N2CCC1CC2 | 0.71 | > 70 | – | –
16 | COc1ccc2c(c1)c(/C=C1/C(O)C3CCN1CC3)cn2Cc1ccccc1 (configuration not stated) | – | < 70 | 0.76 | –
17 | O=C1/C(=C/c2cn(Cc3ccccc3)c3ccccc23)N2CCC1CC2 | 0.5 | – | – | –
18 | OC1/C(=C/c2cn(Cc3ccccc3)c3ccc(Br)cc23)N2CCC1CC2 (configuration not stated) | 0.59 | > 70 | – | –
19 | Cc1ccc(Cn2cc(/C=C3/C(=O)C4CCN3CC4)c3cc(Br)ccc32)cc1 | 1 | > 70 | – | –
20 | COc1ccc(Cn2cc(/C=C3/C(=O)C4CCN3CC4)c3cc(Br)ccc32)cc1 | 0.86 | > 70 | – | –
21 | COc1ccc(Cn2cc(/C=C3/C(O)C4CCN3CC4)c3cc(Br)ccc32)cc1 (configuration not stated) | 0.61 | > 70 | – | –
22 | OC1/C(=C/c2cn(Cc3ccc(F)cc3)c3ccccc23)N2CCC1CC2 (configuration not stated) | – | < 70 | 0.7 | –
23 | Cc1ccc2c(c1)c(/C=C1/C(=O)C3CCN1CC3)cn2Cc1ccccc1 | 0.98 | > 70 | – | –
24 | O=C1/C(=C/c2cn(Cc3ccccc3Br)c3ccc(Br)cc23)N2CCC1CC2 | 0.96 | > 70 | – | –
25 | OC1/C(=C/c2cn(Cc3ccc(Cl)cc3)c3ccccc23)N2CCC1CC2 (configuration not stated) | – | < 70 | 0.07 | –
26 | O=C1/C(=C/c2cn(Cc3ccc(Cl)cc3)c3ccccc23)N2CCC1CC2 | 0.56 | > 70 | – | –
